According to ChEMBL document CHEMBL4387734, “Design and synthesis of a novel series of cyanoindole derivatives as potent γ-secretase modulators” (Bioorg Med Chem Lett, 2019):
Values after ≈ are worked out from the molar mass of the structure shown.

Key:
[1] = Inhibition of gamma secretase in mouse Neuro2 cells expressing endogenous levels of amyloid precursor protein assessed as reduction in Abeta42 levels incubated for 18 hrs by sandwich ELISA; type: cell-based
Summary of the method: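 IC50 as concentration reducing Aβ42 by 50%; mean of at least 2 determinations; mouse assay.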

[2] = molecular target: Gamma-secretase (Homo sapiens) (UniProt Q96BI3+Q9NZ42+Q8WW43+P49768+Q92542+P49810); test: Inhibition of gamma secretase in human SKNBE2 cells expressing human APP695 assessed as increase in Abeta38 levels at 10 uM incubated for 18 hrs by sandwich ELISA; type: cell-based; parameters: scale not given: the % may be the effect or the level left
[3] = Drug concentration in mouse plasma at 30 mg/kg, po measured after 4 hrs by LC/MS/MS method; type: ADME, organism-based
Summary of the method: (§1)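 Mice dosed orally at 30 mg/kg; plasma and brain sampled 4 h post-dose; compound quantified by qualified research LC–MS/MS; brain/plasma ratio at 4 h.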

[4] = Drug concentration in mouse brain at 30 mg/kg, po measured after 4 hrs by LC/MS/MS method; type: ADME, organism-based; details: read-out: Drug uptake; summary of the method: as §1
Mus musculus [5] = test: In vivo inhibition of gamma secretase in mouse assessed as assessed as reduction in Abeta42 levels in brain at 30 mg/kg, po measured after 4 hrs relative to control; type: functional
Gamma-secretase = test: Inhibition of gamma secretase in human SKNBE2 cells expressing human APP695 assessed as reduction in Abeta42 levels incubated for 18 hrs by sandwich ELISA
[6] = Fraction of unbound in rat brain
[7] = Free drug concentration in mouse brain; type: ADME, tissue-based; details: in vivo
Summary of the method: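 Free brain concentration calculated as fu,b × total brain level (μM), mouse 30 mg/kg p.o., 4 h.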

Mus musculus [8] = test: In vivo inhibition of gamma secretase in mouse increase in Abeta38 levels in brain at 30 mg/kg, po measured after 4 hrs relative to control; parameters: scale not given: the % may be the effect or the level left
hERG (KCNH2) = hERG (KCNH2) (Homo sapiens, UniProt Q12809); test: Inhibition of human ERG assessed as inhibition of IKr current at 3 uM by patch express assay
Chain of hERG (KCNH2) (Q12809 whole entry): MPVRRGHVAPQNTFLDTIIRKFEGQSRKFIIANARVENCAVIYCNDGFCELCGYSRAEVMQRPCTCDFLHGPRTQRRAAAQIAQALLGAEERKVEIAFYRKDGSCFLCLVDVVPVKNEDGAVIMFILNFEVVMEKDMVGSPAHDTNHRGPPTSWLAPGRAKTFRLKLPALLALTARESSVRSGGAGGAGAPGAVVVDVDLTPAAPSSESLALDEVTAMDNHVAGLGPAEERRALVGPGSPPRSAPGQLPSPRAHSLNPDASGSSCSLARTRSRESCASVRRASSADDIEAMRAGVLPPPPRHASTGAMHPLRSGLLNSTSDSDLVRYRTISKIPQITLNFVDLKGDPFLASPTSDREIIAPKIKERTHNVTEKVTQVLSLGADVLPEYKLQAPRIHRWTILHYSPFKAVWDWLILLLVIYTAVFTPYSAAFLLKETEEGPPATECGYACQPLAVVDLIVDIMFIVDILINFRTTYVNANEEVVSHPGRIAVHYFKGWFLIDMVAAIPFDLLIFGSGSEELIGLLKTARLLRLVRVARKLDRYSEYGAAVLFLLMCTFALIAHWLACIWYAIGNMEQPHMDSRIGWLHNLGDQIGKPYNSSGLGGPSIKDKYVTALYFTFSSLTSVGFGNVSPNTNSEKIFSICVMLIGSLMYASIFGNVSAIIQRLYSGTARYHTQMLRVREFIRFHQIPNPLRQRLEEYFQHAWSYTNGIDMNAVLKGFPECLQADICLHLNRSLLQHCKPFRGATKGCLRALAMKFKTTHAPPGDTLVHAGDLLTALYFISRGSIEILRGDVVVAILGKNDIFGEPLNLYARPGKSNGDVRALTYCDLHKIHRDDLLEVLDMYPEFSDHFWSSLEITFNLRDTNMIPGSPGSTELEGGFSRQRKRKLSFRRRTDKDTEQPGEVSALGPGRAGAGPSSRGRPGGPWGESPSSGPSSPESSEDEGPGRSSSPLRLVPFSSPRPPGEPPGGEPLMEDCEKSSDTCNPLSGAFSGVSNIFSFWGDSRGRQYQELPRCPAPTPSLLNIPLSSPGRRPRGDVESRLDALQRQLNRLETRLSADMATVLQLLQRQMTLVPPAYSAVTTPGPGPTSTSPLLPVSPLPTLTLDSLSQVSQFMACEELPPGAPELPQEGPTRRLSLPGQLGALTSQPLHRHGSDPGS
Summary of the method: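 Human ERG: percent inhibition of IKr current at 3 μM.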

Cytochrome P450 2D6 = Cytochrome P450 2D6 (Homo sapiens, UniProt P10635); test: Inhibition of CYP2D6 (unknown origin); type: ADME
Chain of Cytochrome P450 2D6 (P10635 whole entry): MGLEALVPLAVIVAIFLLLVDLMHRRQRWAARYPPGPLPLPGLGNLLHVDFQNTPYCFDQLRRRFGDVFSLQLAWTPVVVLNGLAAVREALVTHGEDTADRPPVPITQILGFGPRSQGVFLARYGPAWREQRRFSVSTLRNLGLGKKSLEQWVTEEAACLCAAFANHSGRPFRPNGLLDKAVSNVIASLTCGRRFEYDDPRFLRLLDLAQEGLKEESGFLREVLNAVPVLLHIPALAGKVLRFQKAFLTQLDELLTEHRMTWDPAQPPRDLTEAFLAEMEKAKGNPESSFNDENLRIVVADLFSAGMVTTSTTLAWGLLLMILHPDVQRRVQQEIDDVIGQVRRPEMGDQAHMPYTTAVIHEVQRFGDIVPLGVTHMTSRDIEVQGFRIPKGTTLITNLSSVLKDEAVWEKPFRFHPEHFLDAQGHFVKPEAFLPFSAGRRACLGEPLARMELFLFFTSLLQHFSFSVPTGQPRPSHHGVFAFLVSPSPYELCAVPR

[9] = Metabolic stability in dog liver microsomes assessed as compound metabolism at 1 uM incubated for 15 mins; type: ADME, Canis lupus familiaris, Microsome; details: read-out: Drug metabolism
Summary of the method: (§2)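 Compound at 1 μM incubated 15 min with human, mouse or dog liver microsomes; percent metabolized reported.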

[10] = Metabolic stability in mouse liver microsomes assessed as compound metabolism at 1 uM incubated for 15 mins; type: ADME, Microsome; details: read-out: Drug metabolism; summary of the method: as §2
[11] = Kinetic solubility of the compound in pH 7.4 buffer; type: physicochemical; details: read-out: Kinetic_solubility
[12] = Metabolic stability in human liver microsomes assessed as compound metabolism at 1 uM incubated for 15 mins; type: ADME, Microsome; details: read-out: Drug metabolism; summary of the method: as §2
Cytochrome P450 2C9 = Cytochrome P450 2C9 (Homo sapiens, UniProt P11712); test: Inhibition of CYP2C9 (unknown origin); type: ADME
Chain of Cytochrome P450 2C9 (P11712 whole entry): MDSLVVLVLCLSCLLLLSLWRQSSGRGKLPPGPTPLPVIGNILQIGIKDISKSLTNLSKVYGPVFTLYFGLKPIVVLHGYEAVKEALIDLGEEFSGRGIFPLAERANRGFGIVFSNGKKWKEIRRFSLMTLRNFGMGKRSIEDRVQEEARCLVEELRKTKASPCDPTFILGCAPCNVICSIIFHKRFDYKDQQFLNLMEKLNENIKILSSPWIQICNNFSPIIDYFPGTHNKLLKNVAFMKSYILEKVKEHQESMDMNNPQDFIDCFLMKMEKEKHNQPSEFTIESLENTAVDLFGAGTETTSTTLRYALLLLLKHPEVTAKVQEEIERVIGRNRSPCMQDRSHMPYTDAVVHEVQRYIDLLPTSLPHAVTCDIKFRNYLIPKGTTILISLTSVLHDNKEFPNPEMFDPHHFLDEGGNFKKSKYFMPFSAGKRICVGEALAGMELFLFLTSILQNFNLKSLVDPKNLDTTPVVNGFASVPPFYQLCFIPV

Cytochrome P450 2C19 = Cytochrome P450 2C19 (Homo sapiens, UniProt P33261); test: Inhibition of CYP2C19 (unknown origin); type: ADME
Chain of Cytochrome P450 2C19 (P33261 whole entry): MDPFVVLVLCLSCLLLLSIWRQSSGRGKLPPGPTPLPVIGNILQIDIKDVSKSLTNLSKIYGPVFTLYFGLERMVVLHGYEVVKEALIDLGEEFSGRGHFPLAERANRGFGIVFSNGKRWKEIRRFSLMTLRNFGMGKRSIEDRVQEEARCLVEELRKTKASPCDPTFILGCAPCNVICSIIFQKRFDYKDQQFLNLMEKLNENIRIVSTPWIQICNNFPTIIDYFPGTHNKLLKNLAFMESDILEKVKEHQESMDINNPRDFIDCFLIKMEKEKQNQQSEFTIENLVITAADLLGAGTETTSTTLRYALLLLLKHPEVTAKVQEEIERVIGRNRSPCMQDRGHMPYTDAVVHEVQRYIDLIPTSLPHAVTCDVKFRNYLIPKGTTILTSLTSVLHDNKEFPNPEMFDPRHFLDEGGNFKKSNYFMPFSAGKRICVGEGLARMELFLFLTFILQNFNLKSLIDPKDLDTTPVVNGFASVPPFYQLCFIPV

Cytochrome P450 3A4 [13] = molecular target: T1, Cytochrome P450 3A4 (Homo sapiens, UniProt P08684); test: Activation of CYP3A4 (unknown origin) using midazolam; type: ADME
T1 sequence (P08684 whole entry): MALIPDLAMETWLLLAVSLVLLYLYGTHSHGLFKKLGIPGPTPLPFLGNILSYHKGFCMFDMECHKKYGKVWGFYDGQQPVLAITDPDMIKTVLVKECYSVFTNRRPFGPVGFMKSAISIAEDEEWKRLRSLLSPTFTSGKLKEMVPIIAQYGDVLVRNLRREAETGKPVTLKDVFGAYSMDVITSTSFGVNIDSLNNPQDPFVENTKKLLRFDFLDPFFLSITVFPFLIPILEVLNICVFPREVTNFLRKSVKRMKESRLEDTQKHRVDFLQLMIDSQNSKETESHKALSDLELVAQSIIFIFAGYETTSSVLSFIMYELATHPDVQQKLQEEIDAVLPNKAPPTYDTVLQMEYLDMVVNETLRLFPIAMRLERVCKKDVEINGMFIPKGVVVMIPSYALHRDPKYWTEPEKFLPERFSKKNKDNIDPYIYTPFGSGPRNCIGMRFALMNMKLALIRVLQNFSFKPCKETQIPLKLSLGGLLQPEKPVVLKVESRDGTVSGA

[14] = molecular target: Voltage-gated inwardly rectifying potassium channel KCNH2 (Homo sapiens, UniProt Q12809); test: Inhibition of human ERG by receptor binding assay
Chain of Voltage-gated inwardly rectifying potassium channel KCNH2 (Q12809 whole entry): as the sequence (Q12809 whole entry) above
Summary of the method: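 Receptor binding on human hERG channel; IC50 reported.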

[15] = Ratio of drug concentration in brain to plasma of mouse at 30 mg/kg, po measured after 4 hrs by LC/MS/MS method; type: ADME, organism-based; details: read-out: BPR; summary of the method: as §1
[16] = Lipophilicity, log P of the compound; type: physicochemical; details: octanol/water
[17] = Cmax in dog at 10 mg/kg, po after 1.6 hrs; type: ADME, organism-based, Canis lupus familiaris; parameters: dose 10 mg/kg, route oral; details: in vivo
Summary of the method: (§3)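 Dogs given single oral 10 mg/kg dose; plasma concentration followed to obtain Cmax and time of Cmax.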

[18] = Tmax in dog at 10 mg/kg, po; type: ADME, organism-based, Canis lupus familiaris; details: in vivo; summary of the method: as §3
[19] = Toxicity in dog assessed as effect on AST level at 10 mg/kg, po; type: organism-based, Canis lupus familiaris; details: in vivo
Summary of the method: (§4)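 Single oral 10 mg/kg dose in dog; behaviour and appearance observed; plasma liver enzymes ALT and AST monitored.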

[20] = Toxicity in dog assessed as effect on appearance at 10 mg/kg, po; type: organism-based, Canis lupus familiaris; details: in vivo; summary of the method: as §4
[21] = Toxicity in dog assessed as effect on behavior at 10 mg/kg, po; type: organism-based, Canis lupus familiaris; details: in vivo; summary of the method: as §4
Canis familiaris [22] = test: In vivo inhibition of gamma secretase in dog assessed as assessed as reduction in Abeta42 levels in cerebrospinal fluid at 10 mg/kg, po measured after 8 hrs relative to control; details: Canis lupus familiaris
Cytochrome P450 1A2 = molecular target: T2, Cytochrome P450 1A2 (Homo sapiens, UniProt P05177); test: Inhibition of CYP1A2 (unknown origin); type: ADME
T2 sequence (P05177 whole entry): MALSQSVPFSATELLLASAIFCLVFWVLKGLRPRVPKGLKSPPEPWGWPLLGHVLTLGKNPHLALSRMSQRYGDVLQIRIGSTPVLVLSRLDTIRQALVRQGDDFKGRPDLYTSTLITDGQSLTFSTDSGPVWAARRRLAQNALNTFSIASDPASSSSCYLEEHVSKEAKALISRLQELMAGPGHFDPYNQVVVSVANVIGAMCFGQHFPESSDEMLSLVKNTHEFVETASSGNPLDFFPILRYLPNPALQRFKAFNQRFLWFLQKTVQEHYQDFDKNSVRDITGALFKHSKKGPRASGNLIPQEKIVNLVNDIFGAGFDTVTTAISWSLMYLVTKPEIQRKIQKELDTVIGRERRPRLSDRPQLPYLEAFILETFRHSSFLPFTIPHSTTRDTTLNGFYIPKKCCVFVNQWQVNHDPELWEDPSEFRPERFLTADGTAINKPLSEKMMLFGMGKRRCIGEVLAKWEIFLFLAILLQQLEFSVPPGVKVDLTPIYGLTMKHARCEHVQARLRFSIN

[23] = Toxicity in dog assessed as effect on ALT level at 10 mg/kg, po; type: organism-based, Canis lupus familiaris; details: in vivo; summary of the method: as §4
Canis familiaris [24] = test: In vivo inhibition of gamma secretase in dog assessed as assessed as increase in Abeta38 levels in CSF at 10 mg/kg, po measured after 8 hrs relative to control; type: functional, Canis lupus familiaris; parameters: scale not given: the % may be the effect or the level left
Cytochrome P450 3A4 [25] = molecular target: T1, Cytochrome P450 3A4; test: Inhibition of CYP3A4 (unknown origin) using midazolam; type: ADME
Cytochrome P450 2C8 = molecular target: T3, Cytochrome P450 2C8 (Homo sapiens, UniProt P10632); test: Inhibition of CYP2C8 (unknown origin); type: ADME
T3 sequence (P10632 whole entry): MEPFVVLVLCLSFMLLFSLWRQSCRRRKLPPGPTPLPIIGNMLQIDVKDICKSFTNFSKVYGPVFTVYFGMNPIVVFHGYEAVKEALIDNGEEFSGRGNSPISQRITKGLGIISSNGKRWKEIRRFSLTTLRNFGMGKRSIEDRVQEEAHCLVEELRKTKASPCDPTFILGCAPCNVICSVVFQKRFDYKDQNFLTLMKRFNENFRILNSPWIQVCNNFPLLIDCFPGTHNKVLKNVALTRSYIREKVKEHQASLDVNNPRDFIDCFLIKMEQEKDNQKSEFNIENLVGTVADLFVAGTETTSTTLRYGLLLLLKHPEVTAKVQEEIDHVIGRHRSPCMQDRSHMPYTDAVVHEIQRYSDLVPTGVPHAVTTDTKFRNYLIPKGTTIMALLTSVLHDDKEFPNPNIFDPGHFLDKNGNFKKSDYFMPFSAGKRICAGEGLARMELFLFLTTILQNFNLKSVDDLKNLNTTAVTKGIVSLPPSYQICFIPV

Work on `N#CCCNc1cc(Cc2c(Cl)cccc2Cl)nc(Nc2ccc(C#N)cc2)n1` yielded an IC50 [1] of 680 nM and an Activity [2] of 242%.

Compound `COc1c(C#N)ccc2[nH]c(-c3cn4c(n3)[C@H](c3ccccc3C(F)(F)F)OCC4)cc12` (single isomer, unassigned) has a concentration at 4 h [3] of 8.4 µM, a concentration at 4 h [4] of 16.4 µM and an IC50 [1] of 19 nM. It also gave an inhibition in vivo at 30 mg/kg (Mus musculus [5]) of 73%, an IC50 (Gamma-secretase) of 18 nM and a Fu [6] of 0.21%. The “Drug uptake(free)” value [7] was 0.034 µM and the Activity (Mus musculus [8]) was 10%.

Compound `COc1nc(-c2nc(Nc3cc(F)cc(C(F)(F)F)c3)n(C)n2)ccc1-n1cnc(C)c1` has an inhibition at 3 µM (hERG (KCNH2)) of 52%, a concentration at 4 h [3] of 17.8 µM and a concentration at 4 h [4] of 14 µM. The IC50 [1] was 49 nM, the inhibition in vivo at 30 mg/kg (Mus musculus [5]) was 55% and the IC50 (Gamma-secretase) was 19 nM. For the same compound, the IC50 (Cytochrome P450 2D6) was 16000 nM, the metabolised at 0.25 h, 1 µM [9] was 10% and the metabolised at 0.25 h, 1 µM [10] was 0%. It also gave a solubility kinetic [11] of 39 µM (≈ 17.4 µg/mL), a metabolised at 0.25 h, 1 µM [12] of 4% and a Fu [6] of 0.5%. For the same compound, the IC50 (Cytochrome P450 2C9) was 12300 nM, the IC50 (Cytochrome P450 2C19) was 22100 nM and the “Drug uptake(free)” value [7] was 0.069 µM. For the same compound, the Activity (Cytochrome P450 3A4 [13]) was “Active”, the Activity (Mus musculus [8]) was 53% and the IC50 [14] was greater than 10000 nM. The Kp at 4 h [15] was 0.8 and the logP [16] was 4.24.

`COc1c(C#N)ccc2[nH]c(-c3cn4c(n3)[C@H](c3ccccc3Cl)OCC4)cc12` gave a concentration at 4 h [3] of 8.3 µM, a concentration at 4 h [4] of 23.8 µM and an IC50 [1] of 23 nM. The inhibition in vivo at 30 mg/kg (Mus musculus [5]) was 60%, the IC50 (Gamma-secretase) was 26 nM and the Fu [6] was 0.47%. For the same compound, the “Drug uptake(free)” value [7] was 0.112 µM and the Activity (Mus musculus [8]) was 61%.

Work on `COc1c(C#N)ccc2[nH]c(-c3cn4c(n3)[C@H](c3cccc(F)c3C)OCC4)cc12` yielded a Cmax [17] of 2.4 µM, an inhibition at 3 µM (hERG (KCNH2)) of 31% and a Tmax [18] of 1.6 h. The Activity [19] was “Non-Toxic”, the concentration at 4 h [3] was 8.2 to 12.1 µM and the concentration at 4 h [4] was 8.25 to 12 µM. The IC50 [1] was 17 nM, the Activity [20] was “Non-Toxic” and the Activity [21] was “Non-Toxic”. It also gave an inhibition in vivo at 30 mg/kg (Mus musculus [5]) of 66%, an IC50 (Gamma-secretase) of 14 nM and an IC50 (Cytochrome P450 2D6) of 9800 nM. The metabolised at 0.25 h, 1 µM [9] was 29%, the metabolised at 0.25 h, 1 µM [10] was 27% and the solubility kinetic [11] was 6 µM (≈ 2.41 µg/mL). It also gave a metabolised at 0.25 h, 1 µM [12] of 18%, a Fu [6] of 0.22% and an IC50 (Cytochrome P450 2C9) of 5900 nM. For the same compound, the IC50 (Cytochrome P450 2C19) was 8300 nM, the “Drug uptake(free)” value [7] was 0.026 µM and the inhibition in vivo at 10 mg/kg (Canis familiaris [22]) was 37%. For the same compound, the IC50 (Cytochrome P450 1A2) was greater than 10000 nM, the Activity (Mus musculus [8]) was 40% and the Activity [23] was “Non-Toxic”. The Activity (Canis familiaris [24]) was 40%, the IC50 (Cytochrome P450 3A4 [25]) was greater than 10000 nM and the IC50 [14] was 5290 nM. For the same compound, the Kp at 4 h [15] was 1.46, the IC50 (Cytochrome P450 2C8) was 1300 nM and the logP [16] was 4.19.

In the case of `N#Cc1ccc(Nc2nc(Cc3c(Cl)cccc3Cl)cc(NCC(O)c3ccccc3)n2)cc1` (stereo not given), the IC50 [1] is reported as 1670 nM and the Activity [2] is reported as 244%.
